This passage reports Ki results from BindingDB's records for doi:10.1016/j.bmc.2019.03.030 (Northwestern University, 2019).

As a reminder, the Ki is the dissociation constant of the complex between target and ligand, obtained from inhibition or displacement. A lower Ki goes with tighter binding.

This assay addresses Sigma non-opioid intracellular receptor 1 (Homo sapiens, UniProt Q99720). Put plainly: Displacement of [3H]-(+)-pentazocine from sigma1 receptor (unknown origin) expressed in HEK293 cell membranes after 120 mins by microbeta scintillation counting method. The method in brief:
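Radioligand binding run by an external screening program; sigma-1 tracer [3H]-pentazocine, sigma-2 tracer [3H]-DTG. Each compound first tested at a single 10 μM concentration. Those giving >50% inhibition were then titrated over a dose range to derive pKi.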
(In a radioligand displacement assay an active substance lowers the binding of a labelled ligand.)

Sequence of Sigma non-opioid intracellular receptor 1 (Q99720 whole entry): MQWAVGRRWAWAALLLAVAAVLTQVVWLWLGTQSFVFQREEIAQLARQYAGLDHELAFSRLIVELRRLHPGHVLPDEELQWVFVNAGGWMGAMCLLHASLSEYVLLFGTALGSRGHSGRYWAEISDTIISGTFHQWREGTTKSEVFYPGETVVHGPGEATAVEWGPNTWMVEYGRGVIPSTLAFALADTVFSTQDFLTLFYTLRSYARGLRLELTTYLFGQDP

`O=C(c1c2c(nn1-c1ccc(F)cc1)CCC(NCc1ccc(F)cc1)C2)N1CCCCC1` (stereo unspecified) came in with a Ki of 0.016 µM.
